Experimental data: paper PMC7184160 (EBioMedicine, 2020)
Like-named read-outs stand apart in the source and are kept apart here.

Columns and labels:
metastatic RCC [1] = settings: range over the agents, cited from earlier work
[2] = cited from earlier work
metastatic RCC [3] = settings: phase II, advanced RCC after one previous antiangiogenic therapy; cited from earlier work
[4] = phase 1 safety and tolerability of vorolanib plus everolimus; format: in vivo, human; settings: in the combination, 22 patients
Outline: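 Open-label, single-centre 3+3 escalation in Chinese patients with advanced ccRCC after failed standard therapy. Oral test compound at 100, 150 or 200 mg daily, given 4 h after partner drug at a fixed 5 mg daily, in 28-day cycles. AEs graded by CTCAE v4.03. Allowed changes: stepwise reduction 200→150→100 mg/day, partner drug 5 mg every other day, and interruption up to 4 weeks.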

[5] = cited from earlier work; remark: listed apart in the source
[6] = system: VEGFR2 (KDR), PDGFR, Flt3 and c-Kit; settings: range over VEGFR2 (KDR), ref unpublished data; cited from earlier work
[7] = cited from earlier work; remark: listed apart in the source
[8] = cited from earlier work; remark: listed apart in the source
[9] = plasma pharmacokinetics of vorolanib, X-297 and everolimus; format: in vivo; settings: human, oral, t1/2z (half-life), range over cohorts, first single dose, vorolanib 100–200 mg in combination with everolimus 5 mg
[10] = established second-line monotherapies, Discussion
[11] = second-line options for metastatic RCC
[12] = monotherapy 50–800 mg once daily

## CNC(=O)c1ccccc1Sc1ccc2c(/C=C/c3ccccn3)n[nH]c2c1 [axitinib]
Metastatic RCC [1]; [10]
  median PFS: 4.4–8.3 months
Metastatic RCC [1]; [11]
  median PFS: 3.8–7.4 months

## COc1cc2nccc(Oc3ccc(NC(=O)C4(C(=O)Nc5ccc(F)cc5)CC4)cc3)c2cc1OC [cabozantinib]
Metastatic RCC [1]; [10]
  median PFS: 4.4–8.3 months
Metastatic RCC [1]; [11]
  median PFS: 3.8–7.4 months

## CO[C@H]1C[C@@H]2CC[C@@H](C)[C@@](O)(O2)C(=O)C(=O)N2CCCC[C@H]2C(=O)O[C@H]([C@H](C)C[C@@H]2CC[C@@H](OCCO)[C@H](OC)C2)CC(=O)[C@H](C)/C=C(\C)[C@@H](O)[C@@H](OC)C(=O)[C@H](C)C[C@H](C)/C=C/C=C/C=C/1C [everolimus]
[2]
  patients with grade 3 and 4 events: 50%
Metastatic RCC [1]; [10]
  median PFS: 4.4–8.3 months
Metastatic RCC [1]; [11]
  median PFS: 3.8–7.4 months
Metastatic RCC [3]
  median PFS: 5.5 months
[4]
  patients with dose interruption: eight

## COc1cc2nccc(Oc3ccc(NC(=O)NC4CC4)c(Cl)c3)c2cc1C(N)=O [lenvatinib]
Metastatic RCC [3]
  median PFS: 7.4 months

## CCN(CC)CCNC(=O)c1c(C)[nH]c(/C=C2\C(=O)Nc3ccc(F)cc32)c1C [sunitinib]
[5]
  grade 3/4 AE diarrhea: 5%
  grade 3/4 AE fatigue: 7%
  grade 3/4 AE hand-foot syndrome: 5%
  grade 3/4 AE hypertension: 8%
  grade 3/4 AE increased lipase: 13%
  grade 3/4 AE lymphopenia: 12%
  grade 3/4 AE neutropenia: 11%
  grade 3/4 AE vomiting: 4%

## Cc1[nH]c(/C=C2\C(=O)Nc3ccc(F)cc32)c(C)c1C(=O)N[C@H]1CCN(C(=O)N(C)C)C1 [vorolanib, Vorolanib]
[6]
  IC50: 0.13 to 1.12 nM
[7]; across 100 to 250 mg dose cohort
  patients with grade 3 or higher events: 7 out of 19
[7]
  recommended dose for monotherapy: 200 mg
[7]; monotherapy 50–250 mg once daily, Chinese patients
  MTD: not achieved
[7]; monotherapy, China
  dose-limited toxicity (DLT): No dose-limited toxicity (DLT) was observed
[8]; [12]
  grade 4 AEs or deaths related to vorolanib: no grade 4 AEs or deaths related to vorolanib was reported
  treatment-related grade 3 adverse event proteinuria: 4%
[8]; monotherapy tablet once daily
  apparent saturation of absorption (dose): 400 to 800 mg
[8]; monotherapy tablet, dose range 50–800 mg once daily, solid tumors
  MTD: not achieved
[8]; monotherapy, dose range 20 to 400 mg daily
  maximum tolerated dose (MTD): without achieving the most tolerated dose (MTD)
[8]; once daily, patients with advanced cancer
  recommended dose of monotherapy: 400 mg
[9]
  half-life: 4.74 to 12.9 h
[4]
  patients with dose interruption: fourteen
  patients with dose reduction: four

## nivolumab
Metastatic RCC [1]; [10]
  median PFS: 4.4–8.3 months
Metastatic RCC [1]; [11]
  median PFS: 3.8–7.4 months
